SMARCA2 act = SMARCA2 (BRM) function activators, primary screen, cell-based, luminescence, high throughput | AID 652017, 2013 | 370,000 compounds, 1% hits | activation, % at 9.1 µM | MG213 cells, MMTV-luciferase reporter, dexamethasone, overnight; in the data active = activation above about 7.8%;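 note: 0% = vehicle wells and 100% = reference activator wells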
ARFGAP1 inhibitor = inhibitors of rat ARFGAP1 GAP activity, primary screen, biochemical, fluorescence polarization, GDP tracer; Arfgap1-stimulated ARF1 GTP hydrolysis, GDP FP detection; inhibition, % at 16.5 µM; 360,000 compounds, 0.26% hits; AID 651572, 2012; ADP-ribosylation factor GTPase-activating protein 1 (Rattus norvegicus), Q62848;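 active = inhibition above a per-plate limit, mean inhibition of low control wells plus 3 SD, cut at about 25% in these data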;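 note: 0% = DMSO wells with enzyme and 100% = wells lacking Arfgap1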
Target sequence (Q62848 1-136 limits assumed): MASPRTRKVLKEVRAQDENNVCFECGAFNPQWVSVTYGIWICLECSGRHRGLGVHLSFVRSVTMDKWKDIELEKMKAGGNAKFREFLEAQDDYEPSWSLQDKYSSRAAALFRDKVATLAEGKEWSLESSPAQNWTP
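Repeats: one replicate per compound; assay system: rat Arfgap1 catalytic domain, aa 1-136; times: enzyme reaction 120 min at 25 °C after 20 min preincubation; detection: FP of antibody-bound GDP Alexa 633 tracer, ex 620/em 688 nm; benchmarks: high control wells lacking Arfgap1, low control full reaction with DMSO; reagent: human ARF1(Δ1-17)-GTP substrate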
ASAP1 inh = inhibitors of human ASAP1 ArfGAP activity, primary screen, biochemical, fluorescence polarization; Arf-GAP with SH3 domain, ANK repeat and PH domain-containing protein 1 (Homo sapiens), …; ASAP1-stimulated ARF1 GTP hydrolysis, GDP FP detection; inhibition, % at 16.5 µM; 360,000 compounds, 0.19% hits; AID 624377, 2012; in the data active = inhibition above about 25%;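 note: 0% = vehicle with enzyme and substrate and 100% = no enzyme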
Target sequence (Q9ULH1 325-724 limits assumed): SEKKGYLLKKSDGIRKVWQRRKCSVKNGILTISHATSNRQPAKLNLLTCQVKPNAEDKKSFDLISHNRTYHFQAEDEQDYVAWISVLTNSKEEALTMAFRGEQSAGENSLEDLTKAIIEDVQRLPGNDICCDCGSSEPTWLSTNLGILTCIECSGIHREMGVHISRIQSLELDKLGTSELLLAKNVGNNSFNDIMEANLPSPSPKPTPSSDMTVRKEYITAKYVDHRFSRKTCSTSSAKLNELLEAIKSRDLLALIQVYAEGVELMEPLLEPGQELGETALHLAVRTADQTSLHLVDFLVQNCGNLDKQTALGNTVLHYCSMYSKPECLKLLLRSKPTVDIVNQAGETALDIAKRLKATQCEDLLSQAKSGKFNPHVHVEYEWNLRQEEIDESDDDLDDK
esBAF inh = Bmi1 luciferase reporter increase in mESCs, primary screen, esBAF inhibitor project, mouse ES cells, Bmi1 luciferase knock-in, single point | 24 h; 100% = twice the neutral-well signal | reporter increase, % at 12.5 µM | 350,000 compounds, 2% hits; in the data active = activation above about 40%; inconclusive = no clear call, values can overlap the other calls;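 note: 0% = median of the plate's neutral control wells and 100% = double that signal; a rise in the Bmi1 reporter signal indicates esBAF inhibition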
SMARCA2 act conf = SMARCA2 (BRM) function activators, confirmation, cell-based, luminescence, triplicate. shares compounds with SMARCA2 act. MG213 cells, MMTV-luciferase with dexamethasone, overnight; MG213 cells expressing E1A, Rb sequestered; DMSO wells 0%, reference activator 100%. activation, % at 9.1 µM. 3,500 compounds, 30% hits. AID 652260, 2013;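 active = activation above its plate's cutoff, the mean activation of tested wells plus 3 SD, cut at about 7.9% in these data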
GAL4-VP16 Luc = GAL4-VP16 luciferase reporter activation, counter-screen for SMARCA2 (BRM) activator project, cell-based, pG5luc, luminescence, high throughput; shares compounds with SMARCA2 act; HEK293 GAL4-VP16 pG5luc reporter; scaled: DMSO wells 0%, SAHA wells 100%; activation, % at 9.1 µM; 3,500 compounds, 41% hits; AID 686939, 2013;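 active = activation above the solvent-only control well mean plus 3 SD, averaged across control plates, cut at about 5.2% in these data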
* hit, by the source's call; ? = inconclusive; · = not tested or not shown. Most compounds without a hit are left out; they make up all but 2.6% or so of the library.

SMILES	SMARCA2 act	ARFGAP1 inhibitor	ASAP1 inh	esBAF inh	SMARCA2 act conf	GAL4-VP16 Luc
COc1ccc(-c2cc(C(=O)Nc3cc(OC)c(OC)c(OC)c3)[nH]n2)c(C)c1	-1	13	1	4	·	·
CSc1ncccc1C(=O)OCC(=O)NC1CCCC1	8.6*	5	5	10	-1	0
O=C(C[C@@H]1CC[C@@H]2NC[C@@H](O)COC[C@H]2O1)NCCc1ccccc1	·	·	·	6	·	·
COCC(=O)Nc1cccc(Br)c1	-1	14	2	1	·	·
COC(=O)c1cc2sccc2n1Cc1nc(-c2cccc(Cl)c2)oc1C	-1	0	3	-3	·	·
O=C(CSc1ccsc1[N+](=O)[O-])NCc1ccccc1	11*	11	4	30	7	3
CCC(=O)Nc1nc2ccc3sc(C)nc3c2s1	1	8	0	·	·	·
COc1cccc(C(=O)NC(=O)Nc2cc(C)on2)c1	8.4*	4	0	56*	4	8.7*
O=C(Nc1ccc2nc[nH]c2c1)c1ccco1	8	2	-14	18	·	·
Cn1c(=O)c(/C=C/c2ccccc2)nc2ccccc21	5	-6	19	·	·	·
C[C@H](O)C#Cc1cnc2c(c1)C(=O)N([C@@H](C)CO)C[C@@H](C)[C@H](CN(C)Cc1cccc(F)c1)O2	·	·	·	1	·	·
CC1(C)Cc2c(sc(NC(=O)c3ccc(C(=O)c4ccccc4)cc3)c2C(N)=O)C(C)(C)N1	-2	14	6	·	·	·
CCOC(=O)c1nn(-c2ccc3c(c2)OCCO3)cc1O	11*	-3	10	1	8.3*	12*
CC(C)NC(=O)Nc1ccc2c(c1)CC(=O)N([C@H](C)CO)C[C@H](C)[C@H](CN(C)C(=O)Nc1ccccc1)O2	·	·	·	-4	·	·
COc1ccc(C(=O)N[C@H](C(=O)Nc2nc3ccccc3[nH]2)C(C)C)cc1	13*	0	-1	0	12*	15*
Cc1nc2c(OCc3ccc(Cl)cc3)cccn2c1N(C)C(=O)CCC1CCCC1	8.3*	-1	9	10	-4	-1
Cc1nn(-c2ccccc2)c(N)c1-c1ccccc1	11*	2	-3	67*	8.2*	12*
O=C(C[C@@H]1C=C[C@H](NC(=O)C2CC2)[C@@H](CO)O1)Nc1ccccc1	·	·	·	-4	·	·
CC1(C)CC(=O)CC2(C1)NCC(c1ccccc1)c1c2[nH]c2ccccc12 (stereo not drawn)	8.7*	12	-12	-1	-2	1
Cc1ccc(/C=C\c2nccc3c2[nH]c2ccccc23)cc1	10*	2	-3	55*	8	8.1*
CC(=O)N(C)C[C@H]1Oc2cc(C#Cc3cccnc3)ccc2S(=O)(=O)N([C@H](C)CO)C[C@H]1C	·	·	·	5	·	·
CCC(C)NC(=O)C1(N2C(=O)c3ccccc3C2=O)CCCC1 (stereo not drawn)	8.8*	3	-14	4	1	0
COc1cc(/C=C2/SC(=S)N(CC(=O)NC(C)(C)C)C2=O)cc(OC)c1OC	8.0*	7	8	-3	-2	-1
CCS(=O)(=O)Nc1ccc2c(c1)C(=O)N(C)[C@H]1CC[C@H](CC(=O)Nc3ccccc3)O[C@H]1CO2	·	·	·	2	·	·
Cc1ccc(C(=O)NCCc2nc3ccccc3[nH]2)cc1[N+](=O)[O-]	8.6*	7	7	·	-3	-1
SMILES	SMARCA2 act	ARFGAP1 inhibitor	ASAP1 inh	esBAF inh	SMARCA2 act conf	GAL4-VP16 Luc
Nc1nn(-c2ccccc2)c(N)c1N=Nc1ccccc1F	3	3	2	·	·	·
CC(=O)C(Cl)C(=O)Nc1ccccc1 (stereo not drawn)	8.5*	2	-4	-9	-14	0
O=C(NNC1=C(C(=O)C(F)(F)F)CCC1)c1ccc(Cl)cc1	14*	4	-6	·	-5	0
O=C(/C=C/c1ccccc1[N+](=O)[O-])OCC(=O)c1ccccc1	10*	2	-4	·	8.0*	2
CCCC#Cc1ccc2c(c1)O[C@H](CN(C)Cc1ccncc1)[C@H](C)CN([C@@H](C)CO)S2(=O)=O	·	·	·	-3	·	·
Cc1noc(C)c1S(=O)(=O)Nc1cccc2c1O[C@@H](CN(C)C(=O)Nc1ccccc1)[C@@H](C)CN([C@H](C)CO)C2=O	·	·	·	-3	·	·
CN(C(=O)/C=C/c1cnc2ccccc2c1)C1CCCCC1	9.9*	8	-10	·	12*	11*
COc1ccc(-n2c(COc3ccc(Cl)cc3)nnc2SCc2nc3ccccc3[nH]2)cc1	-3	·	·	·	·	·
O=C(CCOc1ccccc1F)N1CCN(c2ccccc2O)CC1	10*	17	-2	·	5	9.1*
CCN(CC)C(=O)CN(C#N)c1nc(OC)nc(N(C)C)n1	8.9*	3	-2	2	0	0
COc1cc(OC)c2c(=O)c3c(C(=O)O)c(O)ccc3oc2c1	-1	-6	-9	·	·	·
CC(C)CN(C)C(=O)CCc1nnc(Cc2cccc(C(F)(F)F)c2)o1	8.4*	4	-9	·	6	5.2*
Cc1noc(C)c1S(=O)(=O)N(C)C[C@H]1Oc2ccc(NS(=O)(=O)c3ccc(F)cc3)cc2CC(=O)N([C@H](C)CO)C[C@H]1C	·	·	·	0	·	·
CN(C)c1cccc(CNC(=O)c2csc([C@@H]3O[C@H](CO)[C@@H](O)[C@H]3O)n2)c1	8.3*	-6	-12	-4	-4	0
CCc1ccccc1-n1ncc(C(=O)Nc2ccc(OC)cc2)c1C	8.0*	9	2	25	5	12*
Cc1ccc2c(c1)sc1nc(=O)n(-c3ccccc3)c(=O)n12	12*	-14	1	·	8.4*	12*
Cc1ccc(-c2nc(N/N=C/c3ccccc3[N+](=O)[O-])c3ccccc3n2)cc1	8.2*	2	15	9	2	8.2*
NC(=O)c1cccc(-c2csc(C(O)c3ccccc3)n2)c1 (stereo not drawn)	-1	3	-6	12	·	·
O=C(Cc1ccccc1)N[C@H]1C=C[C@@H](CC(=O)N2CCCCC2)O[C@@H]1CO	·	·	·	1	·	·
O=C(NCc1ccc(F)cc1)c1c2c(nc3ccccc13)CCC2	9.4*	-2	-5	·	3	2
O=C([C@H]1[C@H](CO)[C@H]2Cn3c(ccc(C4=CCCC4)c3=O)[C@@H]1N2)N1CCCCC1	·	·	·	1	·	·
